Screening results from PubChem BioAssay.
Compounds with a hit are over-represented: about 4.5% of the library has one in this group of screens.
TAAR1 antag – antagonists of human TAAR1; Q96RJ0; CHO RD-HGA16 TAAR1, Fluo-8 calcium fluorescence, antagonist; inhibition, % at 3 µM; 1.5% of 360,000 active;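 active = inhibition above a per-plate cutoff, the mean inhibition of test compounds on that plate plus 3 SD, cut at about 49% in these data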;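 note: 0% = DMSO plus EC80 beta-PEA response and 100% = DMSO alone without agonist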
Target sequence (Q96RJ0 whole entry, looked up): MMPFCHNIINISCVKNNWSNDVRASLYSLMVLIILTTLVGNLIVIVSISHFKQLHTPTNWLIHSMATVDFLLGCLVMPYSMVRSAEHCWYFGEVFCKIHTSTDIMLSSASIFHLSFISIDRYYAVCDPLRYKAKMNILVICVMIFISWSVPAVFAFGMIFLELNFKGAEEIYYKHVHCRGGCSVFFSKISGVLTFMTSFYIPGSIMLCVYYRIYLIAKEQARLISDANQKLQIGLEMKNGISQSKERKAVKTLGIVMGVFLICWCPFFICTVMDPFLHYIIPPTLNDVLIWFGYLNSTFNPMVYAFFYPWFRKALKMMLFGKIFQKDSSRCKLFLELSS
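Test system – hTAAR1-expressing CHO RD-HGA16 cells, Gα16-coupled · Reagent – β-PEA at EC80 concentration, post-compound challenge · Compound dosing – 3 µM, single point · Timing – 140 s kinetic read after compound, 140 s after agonist · Detection – Fluo-8 intracellular calcium dye fluorescence, real-time kinetic reads · Control set – DMSO and EC80 PEA controls · Repeats – n of 1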
CHO parental Ca – counter-screen: ATP calcium response change in parental CHO cells | parental CHO-K1, ATP-induced calcium, Fluo-8 fluorescence | inhibition, % at 5.6 µM | 0.63% of 330,000 active | AID 463079;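 active = inhibition above that plate's mean sample inhibition plus 3 SD, cut at about 26% in these data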;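 note: 0% = ATP-challenged DMSO wells and 100% = DMSO wells without ATP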
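Material – parental CHO cells · Reagent – ATP stimulus · Compound – single nominal dose of 5.6 µM per compound · Detection – Fluo-8 fluorescence · Read-out basis – percent inhibition of calcium signal · Controls – ATP-challenged DMSO wells low, unchallenged DMSO wells high · Repeats – no replicates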
TAAR1 ag – agonists of human TAAR1. AID 624467. CHO RD-HGA16 TAAR1, Fluo-8 calcium fluorescence; vehicle wells 0%, saturating PEA agonist 100%. 0.99% of 360,000 active. Q96RJ0. activation, % at 3 µM;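 active = activation above the mean activation of all test compounds in the run plus 3 SD, cut at about 38% in these data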
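test system = CHO RD-HGA16 cells carrying human TAAR1 plus Gα16 | schedule = 17-24 h seeding, 75 min 37 °C dye, 30 min RT | compound dosing = 3 µM single concentration | control set = DMSO and PEA EC100 | replicates = n 1 | signal = Fluo-8 fluorescence, 5 s baseline then 140 s kinetic read | measure = percent activation vs PEA EC100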
OX1R antag-1 – human HCRTR1 antagonism; O43613; CHO/OX1R cells, Fluo-8 calcium fluorescence, orexin A; inhibition, % at 5 µM; 0.43% of 330,000 active; AID 434989;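 active = inhibition above its plate's threshold, mean inhibition of all tested compounds on the plate plus 3 SD, cut at about 37% in these data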;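 note: 0% = orexin A challenge wells and 100% = SB-334867-A antagonist wells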
GPR7 antag – human neuropeptides B/W receptor 1 antagonism. P48145. GPR7-expressing cells, fluorescence antagonist assay. inhibition, % at 4.4 µM. 1.1% of 290,000 active. AID 1861; in the data active = inhibition above about 16%, passing the limit was not always enough;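 note: cells stimulated with the agonist NPW; 0% = agonist with vehicle and 100% = vehicle without agonist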
Target sequence (P48145 whole entry, looked up): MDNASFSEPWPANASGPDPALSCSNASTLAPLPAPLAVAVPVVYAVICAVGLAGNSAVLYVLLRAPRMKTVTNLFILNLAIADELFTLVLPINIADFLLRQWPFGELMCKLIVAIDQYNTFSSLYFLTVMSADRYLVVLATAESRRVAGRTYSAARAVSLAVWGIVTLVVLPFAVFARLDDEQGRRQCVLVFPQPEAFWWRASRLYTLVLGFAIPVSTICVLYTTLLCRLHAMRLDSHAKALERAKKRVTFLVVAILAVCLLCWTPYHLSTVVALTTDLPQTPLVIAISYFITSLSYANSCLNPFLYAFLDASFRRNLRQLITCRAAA
OX1R antag-2 – blocks the human orexin 1 receptor. O43613. inhibition, % at 6.6 µM. OX1R-expressing cells, FRET antagonist read-out. 1.8% of 330,000 active; in the data active = inhibition mostly above about 38%, no sharp cut-off; inactive = mostly below about 40%;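 note: 0% = agonist challenge alone and 100% = reference antagonist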
* hit, by the source's call; · = no result given.

SMILES	TAAR1 antag	CHO parental Ca	TAAR1 ag	OX1R antag-1	GPR7 antag	OX1R antag-2
O=C(/C=C/c1ccccc1)N1CCC(c2ccccc2)C1 (centres undefined)	-0.1	-10.3	-0.6	-18.2	-2.2	4.3
CC(C)NC(=O)C1(C)CCN1C/C=C/c1ccccc1 (centres undefined)	-0.1	·	0.5	·	·	·
CCCCCOC(=O)C1=C(C)Nc2ncnn2C1c1cccs1 (centres undefined)	56.6*	-5.8	15.0	-17.1	3.6	26.9
COc1ccc2c(c1)CCc1c(C(=O)NCCc3ccc(OC)c(OC)c3)noc1-2	49.4*	-21.7	11.8	-20.6	-15.1	25.8
O=S(=O)(N1CCCCC1)n1nnc2cc3ccccc3cc21	-24.9	·	4.1	·	·	·
CCOc1ccc(N2C(=O)c3ccc(C(=O)OCC(=O)N(CC)C4CCS(=O)(=O)C4)cc3C2=O)cc1 (centres undefined)	9.5	0.9	10.9	-8.9	-4.3	17.0
COCCCn1c(=NC(=O)c2ccccc2)c(C#N)cc2c(=O)n3cccc(C)c3nc21	-36.6	9.9	2.3	1.6	-14.0	55.2*
Cc1cc(C)cc(NC(=S)N2CCN(c3ncc(C(F)(F)F)cc3Cl)CC2)c1	-12.5	-25.1	4.2	-0.8	-5.7	4.0
Cc1c(C2(O)CCCCC2)[nH]c2cc(C(F)(F)F)ccc12	25.1	64.7*	16.3	91.2*	·	71.3*
COc1ccc(OC2CCN(S(=O)(=O)c3ccc(OC)cc3)CC2)cc1	1.5	36.1*	5.3	27.4	34.2	0.4
COc1ccc(Br)cc1CNC(=O)c1ccc2c(c1)N(C)CCS2	-2.4	-17.3	-0.8	-23.9	-1.7	56.5*
COC(=O)[C@@H](Cc1ccccc1)N[C@H](/C=C/c1ccccc1)[C@@H](O)Cc1ccccc1	14.3	·	-1.3	·	·	·
Cc1noc(C)c1S(=O)(=O)NC(=O)C1(C)CCN1C(=O)CC(c1ccccc1)c1ccccc1 (centres undefined)	-29.6	·	5.2	·	·	·
O=S(=O)(c1cccs1)N1CCCc2nc(-c3ccccc3)ccc21	3.6	·	-0.2	·	·	·
COc1cc(/C=C2\SC(=O)NC2=O)ccc1OCC(=O)N1CCOCC1	-9.9	-13.7	-0.8	15.6	·	51.8*
Cc1cccc(C=Nc2ccc3c4c(cccc24)CC3)c1O	-0.4	38.9*	7.3	54.0*	-4.7	17.3
CC(NC(=O)CSc1nnnn1C1CC1)c1ccccc1Br (centres undefined)	5.3	-7.6	1.4	-19.7	·	1.8
Cc1cc(C(=O)NC2CCCCCCC2)ccc1[N+](=O)[O-]	13.2	-15.0	-3.8	-19.2	·	14.2
COc1ccc2nc(N3CCC(C)CC3)c(C#N)cc2c1	6.8	-15.8	10.6	-21.4	-7.7	57.8*
O=S(=O)(c1ccccc1)N1CCN(c2ncnc3sc(-c4ccccc4)cc23)CC1	-3.9	·	4.1	·	-8.1	·
COc1ccc(N2C[C@@]3(O)CC[C@@H](O)[C@@H](OC)[C@@H]3[C@@](C)(O)[C@@H]2CC=C(C)C)cc1	-10.2	·	0.9	·	·	·
Oc1[nH]c2ccccc2c1N=NC(=S)N1CCOCC1	·	9.3	·	-10.2	-21.8	19.5
CCCCN(CCCC)CC(O)COc1ccccc1Br (centres undefined)	-7.8	-19.8	3.2	-30.4	26.2*	19.8
COC(=O)C1CCN(C(=O)COC(=O)CSc2ccc(C(N)=O)cc2[N+](=O)[O-])CC1	-11.7	-1.5	0.8	-6.7	·	37.1*
Cn1ccc(NC(=O)c2ccc([N+](=O)[O-])cc2)n1	-9.5	-13.9	5.6	-9.5	·	29.3*
SMILES	TAAR1 antag	CHO parental Ca	TAAR1 ag	OX1R antag-1	GPR7 antag	OX1R antag-2
O=C(c1ccc([N+](=O)[O-])cc1)N1CCN(C(=O)c2cccnc2)CC1	-7.7	11.6	1.3	-14.5	-1.5	53.2*
COCCN(CC1CCCN(C2Cc3ccccc3C2)C1)C(=O)CSC (centres undefined)	-13.5	-11.6	22.7	-38.6	-1.2	13.2
Cc1ccc(-n2c(-c3ccccc3)c[n+]3c2CCc2ccccc2-3)c(C)c1	14.9	54.4*	1.1	17.4	63.6*	36.8
c1ccc(CNc2nc(NCc3cccs3)nc3ccsc23)cc1	81.2*	·	51.9*	·	·	·
CSCCC(NC(=O)c1ccc([N+](=O)[O-])cc1Cl)C(=O)OC1CCCCC1=O (centres undefined)	1.5	-9.5	0.5	-19.4	-9.0	66.5*
CN(CC(=O)Nc1ccccc1C(F)(F)F)C(=O)CCc1nc2sc3c(c2c(=O)[nH]1)CCCC3	-1.3	-15.3	-0.1	-18.8	-16.3	16.4
O=C(CN1CCOCC1)NNC(=O)c1ccc([N+](=O)[O-])cc1	-18.1	-1.0	1.9	-2.5	-20.2	42.8*
CCN1CCN(CCNC(=O)c2ccc3c(c2)N(Cc2ccc(F)cc2)C(=O)/C(=C/c2ccccc2)S3)CC1	28.8	14.0	17.9	-14.5	29.0*	18.6
COc1ccccc1N/C(N)=N/c1nc(C)cc(C)n1	-6.3	-11.2	2.1	-26.0	-9.1	1.4
CCCC(=O)Nc1c2c(nn1-c1ccc(F)cc1)CS(=O)(=O)C2	5.1	-5.2	3.9	3.6	-3.6	3.7
C[C@@H]1ON(C)[C@H]2C[C@H]3c4cc(N5CCN(C)CC5)ccc4CCN3C[C@@H]12	-24.5	·	1.7	·	·	·
COc1ccc(C(O)c2cnc(C)n2Cc2ccccc2)cc1 (centres undefined)	-2.0	·	2.8	·	·	·
Cc1nnc(N/N=C/c2ccc(-c3ccc(Br)cc3)o2)n1N	-5.0	-6.7	2.3	-17.8	-16.2	39.6*
COc1ccc(CNc2ncnc3sccc23)cc1	4.1	44.7*	-0.6	9.6	2.2	20.3
CC(C)OCCCn1c(=N)c(C(N)=S)cc2c(=O)n3ccccc3nc21	3.9	-23.6	2.3	-34.2	3.2	74.6*
CCCCNC(=S)N1CCN(c2ccc(C(C)=O)cc2)CC1	16.1	18.2	3.2	-3.5	18.8*	11.5
C[C@H]1CN(S(=O)(=O)C(C)(C)C)[C@H](CCO)/C1=C\CCO	-22.3	·	0.8	·	·	·
CCO/C=N/Nc1nc(C(F)(F)F)nc2c1cnn2Cc1ccccc1	-27.8	-10.0	-0.7	-22.2	-22.8	-3.1
Cc1sc2ncnc(NCc3ccccc3)c2c1C	19.1	34.5*	-1.7	0.0	-7.9	27.4
CC(C)Cn1c(N)c(C(=O)COC(=O)c2ccccc2Cl)c(=O)n(C)c1=O	22.1	10.9	32.7	-2.6	5.8	19.4
COc1ccc(S(=O)(=O)N2CCN(C(=O)c3cc(-c4ccc(Br)cc4)n[nH]3)CC2)cc1OC	61.8*	23.2	10.3	24.5	-5.8	15.5
CCCn1c(SCC(=O)Nc2cccc(F)c2)nc(O)cc1=O	10.7	39.9*	6.9	79.1*	·	-6.5
